Source: PubChem (several laboratories)
SKKanGAS inh: SKKanGAS growth inhibition. inhibition, % at 7.5 µM. S. pyogenes SKKanGAS, kanamycin growth, BacTiter-Glo, 6 h. 300,000 tested, 1.3% active;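 active = mean replicate score, as percent of positive control median, at least 50; inconclusive = mean below 50 but one replicate at or above 50; inactive = mean and every replicate below 50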;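 note: strain carries kanamycin resistance gene driven by streptokinase promoter and grows in 40 µg/ml kanamycin; loss of luminescence reflects streptokinase promoter inhibition or plain growth inhibition; 0% = median of DMSO wells and 100% = positive control at its reference dose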
WT yeast gro inh: growth inhibition of WT yeast, mitochondrial fusion screen. inhibition, % at 10 µM. 190,000 tested, 2.1% active. mitochondrial fusion phenotypic screen, WT strain; in the data active = inhibition above about 58%; tested in S. cerevisiae
Autophagy HCS: modulators of autophagy; 190,000 tested, 0.98% active; calls only at 10 µM (by protocol); MEF GFP-LC3 puncta imaging; test concentration mostly 10 µM;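 active = percentage of spot-positive cells more than 3 SD above its plate mean, without a fluorescence outlier flag or 80% toxicity; inconclusive = no clear call, values can overlap the other calls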;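 note: spot-positive cell cutoff set from DMSO-treated cells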
Rad51 HR inh: blocks human Rad51 in homologous recombination; 200,000 tested, 0.085% active; AID 1385; inhibition, % at 10 µM; hRad51 DNA strand exchange, fluorescence dequenching; Q06609;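 active = inhibition above 40% at the single screening dose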;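 note: 0% = DMSO control wells and 100% = blanks with heterologous ssDNA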
Target sequence (Q06609 whole entry, looked up): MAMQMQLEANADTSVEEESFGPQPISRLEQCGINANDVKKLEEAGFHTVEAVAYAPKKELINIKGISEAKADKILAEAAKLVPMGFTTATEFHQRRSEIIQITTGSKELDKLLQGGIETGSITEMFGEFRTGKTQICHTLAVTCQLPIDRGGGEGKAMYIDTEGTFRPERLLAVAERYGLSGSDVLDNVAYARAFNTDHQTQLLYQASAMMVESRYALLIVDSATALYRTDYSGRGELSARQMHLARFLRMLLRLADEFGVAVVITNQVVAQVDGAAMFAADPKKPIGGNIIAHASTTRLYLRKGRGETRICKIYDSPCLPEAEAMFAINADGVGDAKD
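material = hRad51 filaments on single-stranded DNA | timing = filaments 15 min 37 °C, then compound 30 min | signal = FRET fluorescence dequenching, excitation 485 nm, emission 520 nm | benchmarks = control wells and blank wells on each plate | evaluation = percent inhibition relative to plate controls and blanks | compound = 10 µM final, single point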
Insulin prom up: MIN6 insulin promoter up-regulation. 190,000 tested, 0.3% active. MIN6 insulin promoter-GFP reporter, high-content imaging; hits give high values. z-score at 5 µM;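 active = z-score above 3 at 5 µM with at least 500 cells counted in the well; inconclusive = wells under 500 cells, flagged as cytotoxic or low count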
Cl transport mod: KCC2 (human) Cl- transport modulation. Q9H2X9. KCC2 cells, thallium flux FluoZin-2 fluorescence. B-score of Tl+ flux slope (higher = more flux/activation; lower = inhibition) at 10 µM. 190,000 tested, 2.2% active. AID 1456;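 active = thallium flux slope and its plate-corrected score both differing from the plate sample mean at a set confidence after two filtering rounds, in either direction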;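 note: slope of fluorescence scaled to starting intensity during 10 to 20 s after thallium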
KCC2 secondary: confirmation of human KCC2 transport modulators | shares compounds with Cl transport mod | HEK293-KCC2, thallium flux, FluoZin2 fluorescence; hits give high values | normalised thallium flux (F/F0 slope) at 10 µM | 3,700 tested, 15% active;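 active = thallium flux slope above the same plate's solvent-only control mean plus 3 SD; inconclusive = the two replicate wells disagree; inactive = no significant difference from solvent-only control wells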
KCC2 bumet counter: thallium flux despite bumetanide block in KCC2 cells, secondary assay 3; HEK293-KCC2 + bumetanide/ouabain, thallium flux FluoZin2; hits give high values; normalized thallium flux at 10 µM; shares compounds with Cl transport mod; 3,700 tested, 49% active;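 active = thallium entry rate above the same plate's blocked-transporter control wells by more than 3 SD; inconclusive = the two repeat wells disagree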;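 note: raw slope of fluorescence over initial fluorescence between 10 and 20 s after thallium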
KCC2 secondary2: confirmation of human KCC2 transport modulators | shares compounds with Cl transport mod | HEK293-KCC2, thallium flux FluoZin2 fluorescence; actives lie on both sides; F/F0 rise rate, 10–20 s post-thallium | 3,700 tested, 23% active | normalized thallium flux at 10 µM | AID 1715;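 active = thallium flux slope more than 3 SD above or below the plate's solvent-only control mean, mostly below; inconclusive = the two repeat wells disagreed; inactive = no significant shift from solvent-only controls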;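 note: raw slope with 0.1% DMSO as baseline and bumetanide as block control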
HEK counter1: counter-screen for KCC2 modulators: effect in parental HEK293 cells; shares compounds with Cl transport mod; thallium flux FluoZin2, ouabain; baseline-ratio fluorescence slope, 10–20 s after thallium; thallium flux rate (normalised fluorescence) at 10 µM; 3,700 tested, 46% active; AID 1716;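 active = thallium flux rate significantly above the same plate's solvent-only control wells, beyond their mean plus 3 SD; inconclusive = the two replicate wells gave conflicting results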
KCC2 ouabain: modulates human KCC2 on retest with ouabain; shares compounds with Cl transport mod; HEK293-KCC2, thallium flux FluoZin2 fluorescence; bidirectional: low = inhibitor, high = activator; raw Tl+ flux slope (below DMSO = inhibition, above = activation) at 10 µM; 3,700 tested, 48% active; AID 1717;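 active = thallium flux slope beyond 3 SD from same-plate DMSO control mean in most replicates, usually higher, sometimes lower; inconclusive = repeat tests gave conflicting results; inactive = no significant difference from controls in most replicates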;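 note: slope of initial-normalized fluorescence between seconds 10 and 20 after thallium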
HEK counter2: parental HEK flux effect, counter-screen 2; shares compounds with Cl transport mod; HEK293 parental, thallium flux FluoZin-2 fluorescence slope; thallium flux slope at 10 µM; 3,700 tested, 33% active;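 active = thallium flux slope above the same plate's solvent-control mean plus 3 SD in both duplicate wells; inconclusive = duplicate wells that disagreed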;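 note: run without ouabain in cells lacking the KCC2 cotransporter; slope of fluorescence scaled to its starting value between 10 and 20 s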
The depositor's hits bear a star. Hits are enriched below; roughly 4.2% of the tested compounds scored in any of these assays.

How did Cc1ccc(OCc2n[nH]c(=S)n2-c2ccccc2)cc1C do in these assays?
SKKanGAS inh: 12; WT yeast gro inh: 67*; Autophagy HCS: inactive; Rad51 HR inh: -41; Insulin prom up: -0.53; Cl transport mod: 47*; KCC2 secondary: 0.0068; KCC2 bumet counter: 0.069*; KCC2 secondary2: 0.043*; HEK counter1: 0.02*; KCC2 ouabain: 0.049*; HEK counter2: 0.024*

Results for Cc1csc(NC(=O)CSc2nnc(-c3ccco3)n2C)n1 ?
SKKanGAS inh: -3; WT yeast gro inh: -3; Autophagy HCS: inactive; Rad51 HR inh: -8; Insulin prom up: 0.41; Cl transport mod: -1.4

How did O=C(CCn1c(=O)oc2ccccc21)N1CCc2ccccc21 do in these assays?
SKKanGAS inh: -4; WT yeast gro inh: -19; Autophagy HCS: inactive; Rad51 HR inh: -7; Insulin prom up: 1.1; KCC2 secondary: 0.0077; KCC2 bumet counter: 0.0065; KCC2 secondary2: 0.028; HEK counter1: 0.0068; KCC2 ouabain: inconclusive; HEK counter2: 0.0095

How did CN1C(=O)NC(c2ccc(Cl)cc2)C2=C1CC(C)(C)CC2=O (centres undefined) do in these assays?
SKKanGAS inh: 3

Results for S=c1[nH]c(-c2ccccc2)cn1/N=C/c1cccs1 ?
SKKanGAS inh: -8; Insulin prom up: -0.18; Cl transport mod: 18*; KCC2 secondary: 0.023*; KCC2 bumet counter: 0.036*; KCC2 secondary2: 0.033; HEK counter1: 0.016*; KCC2 ouabain: 0.029*; HEK counter2: 0.016*

What do the screens show for `CCOC(=O)C1=NN(C(=O)COc2ccccc2)C(O)(c2ccc(Cl)cc2)C1` (centres undefined)?
SKKanGAS inh: -7; WT yeast gro inh: -2; Autophagy HCS: inactive; Rad51 HR inh: 3; Insulin prom up: 0.28; Cl transport mod: 6.7*; KCC2 secondary: 0.012*; KCC2 bumet counter: 0.029*; KCC2 secondary2: 0.03; HEK counter1: 0.013*; KCC2 ouabain: 0.026; HEK counter2: inconclusive

Results for CCN(CCCNC(=O)COc1cc(=O)n(CC)c2ccccc12)c1ccccc1 ?
SKKanGAS inh: 0; WT yeast gro inh: 1; Autophagy HCS: inactive; Insulin prom up: -1.3; Cl transport mod: 4.6*; KCC2 secondary: 0.0058; KCC2 bumet counter: 0.0043; KCC2 secondary2: inconclusive; HEK counter1: 0.0063*; KCC2 ouabain: 0.017; HEK counter2: 0.01

Results for N#Cc1nc(-c2ccc(F)cc2)oc1N1CCCC1 ?
SKKanGAS inh: 0; WT yeast gro inh: 5; Autophagy HCS: inactive; Cl transport mod: -5.7*; KCC2 secondary: 0.0055; KCC2 bumet counter: 0.004; KCC2 secondary2: 0.027; HEK counter1: 0.0073; KCC2 ouabain: 0.017; HEK counter2: 0.0093

Results for O=C1NC(=S)SC1=C1CCCC1 ?
SKKanGAS inh: -14; WT yeast gro inh: 11; Autophagy HCS: inactive; Rad51 HR inh: -27; Insulin prom up: 0.07; Cl transport mod: 18*; KCC2 secondary: 0.0066; KCC2 bumet counter: 0.028*; KCC2 secondary2: 0.042*; HEK counter1: 0.029*; KCC2 ouabain: 0.037*; HEK counter2: 0.032*
